One assay relates to Streptococcus pneumoniae. Briefly: Antibacterial activity against Streptococcus pneumoniae MTCC 1936 by broth microdilution method. The format is functional. The essentials: (§1)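 Broth microdilution per NCCLS, with serial dilutions in Mueller Hinton broth and DMSO as diluent. Tubes were incubated overnight at 37 °C. MIC was the lowest concentration giving no visible growth, with the control organism's MIC read to verify concentrations. Tubes without growth were subcultured overnight at 37 °C to judge bacteriostatic versus bactericidal action.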
On the technique in general: Broth dilution looks for growth in wells or tubes with falling amounts of substance.

Another assay deals with Clostridium tetani. In words: Antibacterial activity against Clostridium tetani MTCC 449 by broth microdilution method. In kind it is functional.
Another assay has as its system Candida albicans. In words: Antifungal activity against Candida albicans MTCC 227 by broth microdilution method. The format is functional.
Another assay relates to Aspergillus fumigatus. In words: Antifungal activity against Aspergillus fumigatus MTCC 3008 by broth microdilution method. In kind it is functional.
In the next assay the test system is Bacillus subtilis. Briefly: Antibacterial activity against Bacillus subtilis MTCC 441 by broth microdilution method. The format is functional. The essentials:
as §1

Another assay has as its system Vibrio cholerae. Briefly: Antibacterial activity against Vibrio cholerae MTCC 3906 by broth microdilution method. The format is functional.
The subject of assay [1] is Mycobacterium tuberculosis. Briefly: Growth inhibition of Mycobacterium tuberculosis H37Rv at 6.25 ug/mL after 12 to 28 days relative to control. In kind it is functional.
The next assay has as its system Plasmodium falciparum. In words: Antimalarial activity against trophozoite stage of chloroquine-sensitive Plasmodium falciparum 3D7 infected in human erythrocytes after 48 hrs. The format is functional, organism-based. Particulars: 3D7, 48 h. In short, it runs like this:
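Parasites were kept in continuous culture in A+ human erythrocytes in RPMI with 10% human serum. Sorbitol-synchronized trophozoites at 1–2% parasitaemia and 2.5% haematocrit were exposed to serial dilutions (maximum 1 mg/ml; 0.02% final DMSO) for 48 h at 37 °C. Growth inhibition was measured; chloroquine and quinine served as positive controls. IC50 came from duplicate experiments.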

Another assay concerns Escherichia coli. Briefly: Antibacterial activity against Escherichia coli MTCC 443 by broth microdilution method. In kind it is functional. In short, it runs like this: as §1
The test system of the next assay is Salmonella typhi. Briefly: Antibacterial activity against Salmonella typhi MTCC 98 by broth microdilution method. In kind it is functional, Salmonella enterica subsp. enterica serovar Typhi. The conditions noted are these: Salmonella enterica.

Values after ≈ are worked out from the molar mass of the structure shown.

As to `COc1ccc2nc(Cl)c(C3C(C#N)=C(N)N(Nc4ccc(Cl)cc4)C4=C3C(=O)CC(C)(C)C4)cc2c1` (stereo not given), the MIC against Streptococcus pneumoniae is 100 µg/mL (≈ 187 µM); against Clostridium tetani, 200 µg/mL (≈ 374 µM); against Candida albicans, more than 1000 µg/mL; against Aspergillus fumigatus, more than 1000 µg/mL; in the assay on Bacillus subtilis, 100 µg/mL (≈ 187 µM); in the assay with Vibrio cholerae, 100 µg/mL (≈ 187 µM). Further, the MIC in the assay on Escherichia coli was found to be 250 µg/mL (≈ 468 µM); against Salmonella typhi, 100 µg/mL (≈ 187 µM). In assay [1], the inhibition at 6.25 µg/mL is 21%. In addition, the IC50 in the assay with Plasmodium falciparum is 0.009 µg/mL (≈ 0.0168 µM).
As to `Cc1ccc(NN2C(N)=C(C#N)C(c3cc4cc(Cl)ccc4nc3Cl)C3=C2CC(C)(C)CC3=O)cc1` (stereo not given), the MIC in the assay with Streptococcus pneumoniae came out at 500 µg/mL (≈ 964 µM); against Clostridium tetani, 250 µg/mL (≈ 482 µM); in the assay with Candida albicans, 500 µg/mL (≈ 964 µM); against Aspergillus fumigatus, 500 µg/mL (≈ 964 µM); in the assay with Bacillus subtilis it was 500 µg/mL (≈ 964 µM); against Vibrio cholerae, 250 µg/mL (≈ 482 µM). In addition, the MIC in the assay with Escherichia coli and with Salmonella typhi was 250 µg/mL (≈ 482 µM) in each case. Further, in assay [1], testing at 6.25 µg/mL gave an inhibition of 72%. This compound showed an IC50 with Plasmodium falciparum of 0.014 µg/mL (≈ 0.027 µM).
`COc1ccc2nc(Cl)c(C3C(C#N)=C(N)N(Nc4ccc(C)cc4)C4=C3C(=O)CC(C)(C)C4)cc2c1` (stereo not given): the MIC with Streptococcus pneumoniae amounted to 200 µg/mL (≈ 389 µM); against Clostridium tetani, 100 µg/mL (≈ 195 µM); against Candida albicans, 500 µg/mL (≈ 973 µM); against Aspergillus fumigatus, 500 µg/mL (≈ 973 µM); against Bacillus subtilis it was 200 µg/mL (≈ 389 µM); with Vibrio cholerae, 200 µg/mL (≈ 389 µM). Moreover, the MIC in the assay on Escherichia coli came to 150 µg/mL (≈ 292 µM); against Salmonella typhi, 200 µg/mL (≈ 389 µM). The same compound returned an inhibition at 6.25 µg/mL in assay [1] of 50%. The half-maximal inhibitory concentration (IC50) in the assay on Plasmodium falciparum turned out to be 0.19 µg/mL (≈ 0.37 µM).
On to `COC1=CC(=O)C[C@@H](C)[C@]12Oc1c(Cl)c(OC)cc(OC)c1C2=O` [GRISEOFULVIN], for which the MIC against Candida albicans came out at 500 µg/mL (≈ 1420 µM); in the assay on Aspergillus fumigatus, 100 µg/mL (≈ 283 µM).
As to `COc1ccc(NN2C(N)=C(C#N)C(c3cc4cc(C)ccc4nc3Cl)C3=C2CC(C)(C)CC3=O)cc1` (stereo not given), the MIC with Streptococcus pneumoniae is 100 µg/mL (≈ 195 µM); against Clostridium tetani, 500 µg/mL (≈ 973 µM); against Candida albicans, more than 1000 µg/mL; against Aspergillus fumigatus, more than 1000 µg/mL; in the assay on Bacillus subtilis, 200 µg/mL (≈ 389 µM); in the assay with Vibrio cholerae it was 500 µg/mL (≈ 973 µM). Further, the MIC against Escherichia coli came out at 250 µg/mL (≈ 486 µM); against Salmonella typhi, 500 µg/mL (≈ 973 µM). This compound yielded an inhibition at 6.25 µg/mL in assay [1] of 3%. In the assay on Plasmodium falciparum, this compound registered an IC50 of 0.54 µg/mL (≈ 1.05 µM).
In the case of `CC1(C)S[C@@H]2[C@H](NC(=O)[C@H](N)c3ccccc3)C(=O)N2[C@H]1C(=O)O` [AMPICILLIN], the MIC with Streptococcus pneumoniae turned out to be 100 µg/mL (≈ 286 µM); in the assay with Clostridium tetani it was 250 µg/mL (≈ 715 µM); in the assay on Bacillus subtilis, 250 µg/mL (≈ 715 µM); against Vibrio cholerae, 100 µg/mL (≈ 286 µM); against Escherichia coli it was 100 µg/mL (≈ 286 µM); with Salmonella typhi, 100 µg/mL (≈ 286 µM).
As to `Cc1ccc2nc(Cl)c(C3C(C#N)=C(N)N(Nc4ccc(Cl)cc4)C4=C3C(=O)CC(C)(C)C4)cc2c1` (stereo not given), the MIC against Streptococcus pneumoniae turned out to be 250 µg/mL (≈ 482 µM); in the assay with Clostridium tetani, 250 µg/mL (≈ 482 µM); with Candida albicans, 500 µg/mL (≈ 964 µM); in the assay on Aspergillus fumigatus, 1000 µg/mL (≈ 1930 µM); against Bacillus subtilis, 500 µg/mL (≈ 964 µM); in the assay with Vibrio cholerae it was 200 µg/mL (≈ 386 µM). The MIC against Escherichia coli came to 100 µg/mL (≈ 193 µM); in the assay with Salmonella typhi it was 200 µg/mL (≈ 386 µM). In assay [1], this compound had an inhibition at 6.25 µg/mL of 15%. For the same compound, in the assay with Plasmodium falciparum, half-maximal inhibition (IC50) was put at 0.008 µg/mL (≈ 0.0154 µM).
In the case of `Cc1ccc2nc(Cl)c(C3C(C#N)=C(N)N(Nc4ccc(F)cc4)C4=C3C(=O)CC(C)(C)C4)cc2c1` (stereo not given), the MIC in the assay on Streptococcus pneumoniae was found to be 250 µg/mL (≈ 498 µM); with Clostridium tetani, 200 µg/mL (≈ 398 µM); against Candida albicans, 1000 µg/mL (≈ 1990 µM); with Aspergillus fumigatus, 1000 µg/mL (≈ 1990 µM); against Bacillus subtilis, 250 µg/mL (≈ 498 µM); in the assay on Vibrio cholerae, 200 µg/mL (≈ 398 µM). The MIC in the assay on Escherichia coli and against Salmonella typhi was 250 µg/mL (≈ 498 µM) throughout. This compound also showed an inhibition at 6.25 µg/mL in assay [1] of 33%. The same compound registered an IC50 in the assay with Plasmodium falciparum of 0.047 µg/mL (≈ 0.0936 µM).
In the case of `CO[C@H]1/C=C/O[C@@]2(C)Oc3c(C)c(O)c4c(O)c(c(/C=N/N5CCN(C)CC5)c(O)c4c3C2=O)NC(=O)/C(C)=C\C=C\[C@H](C)[C@H](O)[C@@H](C)[C@@H](O)[C@@H](C)[C@H](OC(C)=O)[C@@H]1C` [RIFAMPIN], at 6.25 µg/mL the inhibition in assay [1] was 98%.
As to `COc1ccc2nc(Cl)c(C3C(C#N)=C(N)N(Nc4ccccc4)C4=C3C(=O)CC(C)(C)C4)cc2c1` (stereo not given), the MIC in the assay with Streptococcus pneumoniae was 250 µg/mL (≈ 500 µM); in the assay with Clostridium tetani it was 500 µg/mL (≈ 1000 µM); with Candida albicans, 250 µg/mL (≈ 500 µM); in the assay on Aspergillus fumigatus, 500 µg/mL (≈ 1000 µM); in the assay on Bacillus subtilis, 250 µg/mL (≈ 500 µM); against Vibrio cholerae, 500 µg/mL (≈ 1000 µM). For the same compound, the MIC in the assay on Escherichia coli and against Salmonella typhi was 250 µg/mL (≈ 500 µM) throughout. In assay [1], this compound had an inhibition at 6.25 µg/mL of 80%. For the same compound, in the assay on Plasmodium falciparum, the IC50 came out at 0.22 µg/mL (≈ 0.44 µM).
`COc1ccc(NN2C(N)=C(C#N)C(c3cc4ccccc4nc3Cl)C3=C2CC(C)(C)CC3=O)cc1` (stereo not given): the MIC against Streptococcus pneumoniae was 200 µg/mL (≈ 400 µM); in the assay on Clostridium tetani it was 250 µg/mL (≈ 500 µM); against Candida albicans, more than 1000 µg/mL; in the assay on Aspergillus fumigatus it was more than 1000 µg/mL; with Bacillus subtilis it was 500 µg/mL (≈ 1000 µM); in the assay on Vibrio cholerae, 250 µg/mL (≈ 500 µM). For the same compound, the MIC stood at 250 µg/mL (≈ 500 µM) with Escherichia coli and 200 µg/mL (≈ 400 µM) in the assay with Salmonella typhi. The compound also registered an inhibition at 6.25 µg/mL in [1] of 44%. In the assay on Plasmodium falciparum, this compound registered an IC50 of 0.025 µg/mL (≈ 0.05 µM).
`O=C(N[C@H](CO)[C@H](O)c1ccc([N+](=O)[O-])cc1)C(Cl)Cl` [CHLORAMPHENICOL]: the MIC in the assay on Streptococcus pneumoniae, with Clostridium tetani, against Bacillus subtilis, in the assay on Vibrio cholerae, against Escherichia coli and in the assay on Salmonella typhi was 50 µg/mL (≈ 155 µM) throughout.

In general, MIC refers to the smallest concentration in the dilution series that meets the test's criterion for growth inhibition. The low end stands for inhibition by little substance, the high end for a need for much substance. As usually defined, the inhibition is the drop in the measured response relative to a control, in per cent. What is called IC50 is the concentration that gives 50% inhibition. A high value points to weaker potency in that assay.

These data come from ChEMBL document CHEMBL2040757, “New N-arylamino biquinoline derivatives: synthesis, antimicrobial, antituberculosis, and antimalarial evaluation” (Eur J Med Chem, 2012).
